The target in the first experiment is T1, Cyclooxygenase (Homo sapiens, UniProt P35354+P23219). In words: Inhibition of human platelet Prostaglandin G/H synthase.
Usually IC50 stands for the concentration needed to halve the response being measured. Read a low IC50 as greater potency in that assay. In turn, `Cc1cc(/C=C/c2cccc(C(=O)O)c2)cc(C)c1O` returned an IC50 greater than 10000 nM.

The compound `Cc1cc(/C=C/c2ccc(C(=O)O)cc2)cc(C)c1O` returned a half-inhibitory concentration (IC50) greater than 10000 nM.

The compound `CCCOc1ccc(/C=C/c2cc(C)c(O)c(C)c2)cc1` gave an IC50 of 190 nM.

In turn, `Cc1cc(/C=C/c2ccc(Cl)s2)cc(C)c1O` registered a concentration for half-maximal inhibition (IC50) of 1300 nM.

For the compound `COc1ccc(/C=C/c2cc(C(C)C)c(O)c(C(C)C)c2)cc1`, the IC50 is less than 10000 nM.

Compound `C=CCc1cc(/C=C/c2cccs2)cc(C)c1O` returned an IC50 of 730 nM.

`Cc1cc(C(=O)c2cccs2)cc(C)c1O` gave a half-inhibitory concentration (IC50) of less than 1000 nM.

Compound `Cc1cc(/C=C/c2cccnc2)cc(C)c1O` came in with an IC50 of 11000 nM.

`COc1cc(/C=C/c2cccs2)cc(F)c1O` displayed an IC50 of less than 10000 nM.

Compound `Cc1cc(/C=C/c2ccccc2)cc(C)c1O` showed a half-inhibitory concentration (IC50) of 4200 nM.

On to `Cc1cc(/C=C/C(=O)c2cccs2)cc(C)c1O`, for which the IC50 is less than 10000 nM.

Compound `COc1ccccc1/C=C/c1cc(C)c(O)c(C)c1` yielded an IC50 of 1100 nM. In other words, the single-digit micromolar range.

In turn, `Cc1ccc(/C=C/c2cc(C(C)(C)C)c(O)c(C(C)(C)C)c2)cc1` showed an IC50 of 10000 nM.

The compound `Cc1cc(CCc2cccs2)cc(C)c1O` showed a half-maximal inhibitory concentration (IC50) of 110 nM.

In turn, `CC(C)(C)c1cc(/C=C/c2cccs2)cc(C(C)(C)C)c1O` had an IC50 of 34 nM.

Compound `Cc1cc(/C=C/c2cccs2)cc(F)c1O` had an IC50 of less than 1000 nM.

`CC(C)(C)c1cc(C(=O)c2cccs2)cc(C(C)(C)C)c1O` [PRIFELONE] gave a concentration for half-maximal inhibition (IC50) of 5.7 nM.

Turning to `Cc1cc(CCc2ccc(F)cc2)cc(C)c1O`, the half-inhibitory concentration (IC50) came to 300 nM.

Compound `CCc1ccc(/C=C/c2cc(C)c(O)c(C)c2)cc1` registered an IC50 of 510 nM. Against the preceding compound, the IC50 is about 1.7-fold higher.

Turning to `Cc1cc(/C=C/c2cccs2)cc(Cl)c1O`, the IC50 came to 230 nM.

Test system in the next experiment: not listed separately
In words: Inhibition of human platelet Prostaglandin G/H synthase at the concentration of 10 uM. In outline:
(§1)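 CO activity measured in human platelets. Percent inhibition at a single test concentration is compared with untreated control, with significance by ANOVA and Tukey's multiple comparisons test (p < 0.05).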
Broadly, the inhibition is the percentage by which the read-out fell short of the control. Low readings indicate a weak effect, high ones a strong effect. `Cc1cc(/C=C/c2cccc(C(=O)O)c2)cc(C)c1O` displayed an inhibition of 0%.

The compound `Cc1cc(/C=C/c2ccc(C(=O)O)cc2)cc(C)c1O` showed an inhibition of 0%.

Take `COc1ccc(/C=C/c2cc(C(C)C)c(O)c(C(C)C)c2)cc1`: the inhibition was 84%.

Turning to `Cc1cc(C(=O)c2cccs2)cc(C)c1O`, the inhibition was 90%.

In turn, `COc1cc(/C=C/c2cccs2)cc(F)c1O` had an inhibition of 97%.

The compound `Cc1cc(/C=C/C(=O)c2cccs2)cc(C)c1O` gave an inhibition of 82%.

Turning to `Cc1cc(/C=C/c2cccs2)cc(F)c1O`, the inhibition came out at 95%.

Another experiment has as its target T1, Cyclooxygenase. Briefly: Inhibition of human platelet Prostaglandin G/H synthase at the concentration of 1 uM. Put shortly:
as §1
In turn, `Cc1cc(/C=C/c2cccc(C(=O)O)c2)cc(C)c1O` came in with an inhibition of 0%.

`Cc1cc(/C=C/c2ccc(C(=O)O)cc2)cc(C)c1O` displayed an inhibition of 0%.

`COc1ccc(/C=C/c2cc(C(C)C)c(O)c(C(C)C)c2)cc1` returned an inhibition of 18%.

Take `Cc1cc(C(=O)c2cccs2)cc(C)c1O`: the inhibition was 60%.

`COc1cc(/C=C/c2cccs2)cc(F)c1O` showed an inhibition of 42%.

The compound `Cc1cc(/C=C/C(=O)c2cccs2)cc(C)c1O` came in with an inhibition of 37%.

On to `Cc1cc(/C=C/c2cccs2)cc(F)c1O`, for which the inhibition came out at 72%.

For another experiment, the target named is T2, Polyunsaturated fatty acid 5-lipoxygenase (Homo sapiens) (UniProt P09917).
T2 sequence (whole entry): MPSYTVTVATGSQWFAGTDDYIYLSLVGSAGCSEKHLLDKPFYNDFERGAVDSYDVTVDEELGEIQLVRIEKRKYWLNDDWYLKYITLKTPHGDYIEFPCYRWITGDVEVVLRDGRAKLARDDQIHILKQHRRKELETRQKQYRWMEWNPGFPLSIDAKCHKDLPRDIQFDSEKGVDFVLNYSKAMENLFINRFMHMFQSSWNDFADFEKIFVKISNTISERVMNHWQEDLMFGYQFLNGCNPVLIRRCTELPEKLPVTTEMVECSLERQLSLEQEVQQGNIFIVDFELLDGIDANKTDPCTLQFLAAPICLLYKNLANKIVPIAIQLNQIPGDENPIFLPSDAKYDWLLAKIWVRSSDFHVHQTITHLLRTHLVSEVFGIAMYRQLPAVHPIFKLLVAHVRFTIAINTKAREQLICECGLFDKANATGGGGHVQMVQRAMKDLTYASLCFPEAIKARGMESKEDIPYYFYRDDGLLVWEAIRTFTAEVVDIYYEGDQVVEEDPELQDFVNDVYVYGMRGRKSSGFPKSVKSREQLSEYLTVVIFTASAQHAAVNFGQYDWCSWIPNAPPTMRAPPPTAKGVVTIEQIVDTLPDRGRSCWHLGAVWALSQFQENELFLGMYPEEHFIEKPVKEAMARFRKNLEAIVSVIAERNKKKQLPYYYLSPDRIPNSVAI
Briefly: Inhibition of human neutrophil 5-lipoxygenase at the concentration of 0.1 uM. Put shortly:
(§2)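 5-LO activity measured in human peripheral blood leukocytes. Percent inhibition at a single test concentration is compared with untreated control, with significance by ANOVA and Tukey's multiple comparisons test (p < 0.05).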
With `CCCOc1ccc(/C=C/c2cc(C)c(O)c(C)c2)cc1`, the inhibition amounted to 27%.

For `Cc1cc(/C=C/c2ccc(Cl)s2)cc(C)c1O`, the inhibition came to 32%.

Compound `COc1ccc(/C=C/c2cc(C(C)C)c(O)c(C(C)C)c2)cc1` yielded an inhibition of 13%.

In the case of `COc1cc(/C=C/c2cccs2)cc(F)c1O`, the inhibition worked out at 31%.

On to `Cc1cc(CCc2cccs2)cc(C)c1O`, for which the inhibition stood at 11%.

`Cc1cc(/C=C/c2cccs2)cc(F)c1O`: the inhibition was 18%.

For the compound `Cc1cc(/C=C/c2cccs2)cc(Cl)c1O`, the inhibition was determined as 29%.

Another experiment addresses T2, Polyunsaturated fatty acid 5-lipoxygenase (Homo sapiens). In words: Inhibition of human neutrophil 5-lipoxygenase at the concentration of 1 uM. Put shortly:
as §2
Compound `CCCOc1ccc(/C=C/c2cc(C)c(O)c(C)c2)cc1` returned an inhibition of 90%.

As for `Cc1cc(/C=C/c2ccc(Cl)s2)cc(C)c1O`, the inhibition was found to be 92%.

`COc1ccc(/C=C/c2cc(C(C)C)c(O)c(C(C)C)c2)cc1` showed an inhibition of 71%.

For the compound `Cc1cc(C(=O)c2cccs2)cc(C)c1O`, the inhibition was 1%.

In the case of `COc1cc(/C=C/c2cccs2)cc(F)c1O`, the inhibition worked out at 89%.

In the case of `Cc1cc(CCc2cccs2)cc(C)c1O`, the inhibition worked out at 67%.

Turning to `Cc1cc(/C=C/c2cccs2)cc(F)c1O`, the inhibition stood at 90%.

On to `Cc1cc(/C=C/c2cccs2)cc(Cl)c1O`, for which the inhibition turned out to be 93%.

The target of the next experiment is T3, Polyunsaturated fatty acid 5-lipoxygenase (Homo sapiens, UniProt P09917).
T3 sequence (P09917 whole entry): T2 sequence (whole entry)
Briefly: Inhibition of human neutrophil 5-lipoxygenase.
As for `Cc1cc(/C=C/c2cccc(C(=O)O)c2)cc(C)c1O`, the half-inhibitory concentration (IC50) is greater than 1000 nM.

As to `Cc1cc(/C=C/c2ccc(C(=O)O)cc2)cc(C)c1O`, the IC50 was greater than 1000 nM.

For `CCCOc1ccc(/C=C/c2cc(C)c(O)c(C)c2)cc1`, the 50% inhibitory concentration (IC50) was less than 1000 nM.

The compound `Cc1cc(/C=C/c2ccc(Cl)s2)cc(C)c1O` came in with a 50% inhibitory concentration (IC50) of less than 1000 nM.

Compound `COc1ccc(/C=C/c2cc(C(C)C)c(O)c(C(C)C)c2)cc1` registered a half-maximal inhibitory concentration (IC50) of less than 1000 nM.

`C=CCc1cc(/C=C/c2cccs2)cc(C)c1O` showed an IC50 of 65 nM.

Compound `Cc1cc(C(=O)c2cccs2)cc(C)c1O` came in with a concentration for half-maximal inhibition (IC50) greater than 1000 nM.

In turn, `Cc1cc(/C=C/c2cccnc2)cc(C)c1O` yielded an IC50 of 370 nM.

Compound `COc1cc(/C=C/c2cccs2)cc(F)c1O` registered an IC50 of less than 1000 nM.

`Cc1cc(/C=C/c2ccccc2)cc(C)c1O` returned a half-maximal inhibitory concentration (IC50) of 100 nM.

With `Cc1cc(/C=C/C(=O)c2cccs2)cc(C)c1O`, the IC50 is greater than 1000 nM.

Compound `COc1ccccc1/C=C/c1cc(C)c(O)c(C)c1` returned a 50% inhibitory concentration (IC50) of 100 nM.

On to `Cc1ccc(/C=C/c2cc(C(C)(C)C)c(O)c(C(C)(C)C)c2)cc1`, for which the IC50 was greater than 1000 nM.

`Cc1cc(CCc2cccs2)cc(C)c1O`: the half-maximal inhibitory concentration (IC50) was less than 1000 nM.

Take `CC(C)(C)c1cc(/C=C/c2cccs2)cc(C(C)(C)C)c1O`: the IC50 was 1200 nM.

In the case of `Cc1cc(/C=C/c2cccs2)cc(F)c1O`, the half-inhibitory concentration (IC50) is less than 1000 nM.

Take `CC(C)(C)c1cc(C(=O)c2cccs2)cc(C(C)(C)C)c1O` [PRIFELONE]: the half-maximal inhibitory concentration (IC50) stood at 4800 nM. In other words, the single-digit micromolar range.

For `Cc1cc(CCc2ccc(F)cc2)cc(C)c1O`, the IC50 is greater than 1000 nM.

On to `CCc1ccc(/C=C/c2cc(C)c(O)c(C)c2)cc1`, for which inhibition was half-maximal at 590 nM (IC50).

Regarding `Cc1cc(/C=C/c2cccs2)cc(Cl)c1O`, the IC50 was less than 1000 nM.

The target in the next experiment is T2, Polyunsaturated fatty acid 5-lipoxygenase (Homo sapiens). In words: Inhibition of lipoxygenase at the concentration of 1 uM. Put shortly:
as §2
Regarding `Cc1cc(/C=C/c2cccc(C(=O)O)c2)cc(C)c1O`, the inhibition came to 0%.

`Cc1cc(/C=C/c2ccc(C(=O)O)cc2)cc(C)c1O` displayed an inhibition of 0%.

Compound `Cc1cc(/C=C/C(=O)c2cccs2)cc(C)c1O` yielded an inhibition of 22%.

Consider `Cc1ccc(/C=C/c2cc(C(C)(C)C)c(O)c(C(C)(C)C)c2)cc1`, for which the inhibition was determined as 0%.

The compound `Cc1cc(CCc2ccc(F)cc2)cc(C)c1O` showed an inhibition of 44%.

For the origin of these results see ChEMBL document CHEMBL1124816, “Effect of structure on potency and selectivity in 2,6-disubstituted 4-(2-arylethenyl)phenol lipoxygenase inhibitors” (J Med Chem, 1990).
